Active and inactive are the calls of the source.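 How the source made its calls: active means a clear dose-dependent calcium response in rat M1 cells, with a fitted half-maximal potency; inactive means the rest.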
Molecular target: Muscarinic acetylcholine receptor M1 (Rattus norvegicus) (UniProt P08482)
Assay: rat M1 positive allosteric modulation, dose response, counter-screen for M4 PAM project, CHO cells, calcium fluorescence (AID 588749)
Conditions: Fluo-4 calcium fluorescence
In short: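 Material: rat M1 CHO cells. Also added: acetylcholine at EC20, followed by acetylcholine at EC80. Schedule: 144 s compound pre-incubation, 37 °C. Detection: Fluo-4 calcium flux fluorescence. Measure: % max ACh response and EC50.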

Chain of Muscarinic acetylcholine receptor M1 (Rattus norvegicus) (P08482 whole entry, looked up): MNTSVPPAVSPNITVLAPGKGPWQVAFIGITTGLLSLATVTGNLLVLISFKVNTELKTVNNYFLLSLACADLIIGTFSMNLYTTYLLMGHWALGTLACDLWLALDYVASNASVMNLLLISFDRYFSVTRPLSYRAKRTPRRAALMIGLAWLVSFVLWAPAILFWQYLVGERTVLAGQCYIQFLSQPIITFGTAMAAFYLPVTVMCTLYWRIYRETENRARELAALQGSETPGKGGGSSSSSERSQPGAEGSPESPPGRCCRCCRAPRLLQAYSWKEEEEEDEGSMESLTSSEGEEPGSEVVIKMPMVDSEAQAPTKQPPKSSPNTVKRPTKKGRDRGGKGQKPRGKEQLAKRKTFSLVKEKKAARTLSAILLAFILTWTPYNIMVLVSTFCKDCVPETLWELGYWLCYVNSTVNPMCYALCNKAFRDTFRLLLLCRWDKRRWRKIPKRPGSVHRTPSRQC

In the case of `Cc1nc2sc(C(=O)NCc3nccs3)c(N)c2c(C)c1Cl`, the “percent of ACh max response” value (at 30 µM (top of the series)) is reported as “inactive”.

With `Cc1nc2sc(C(=O)NC3CC3)c(N)c2c(C)c1Cl` the EC50 was 943 nM.

In the case of `Cc1nc2sc(C(=O)NCc3ccncc3)c(N)c2c(C)c1Cl`, the “percent of ACh max response” value (at 45.3 µM (top of the series)) is reported as “inactive”.

In the case of `Cc1nc2sc(C(=O)NCCc3ccncc3)c(N)c2c(C)c1Cl`, the “percent of ACh max response” value (at 30 µM (top of the series)) is reported as “inactive”.

For `Cc1nc2sc(C(=O)NCc3cccc(F)c3F)c(N)c2c(C)c1Cl`, the “percent of ACh max response” value (at 30 µM (top of the series)) was “inactive”.

With `Cc1nc2sc(C(=O)NCc3ccccc3)c(N)c2c(C)c1Cl` the “percent of ACh max response” value (at 37.4 µM (top of the series)) was “inactive”.

In the case of `Cc1nc2sc(C(=O)NCc3ccncn3)c(N)c2c(C)c1Cl`, the “percent of ACh max response” value (at 30 µM (top of the series)) is reported as “inactive”.

In the case of `Cc1nc2sc(C(=O)NCc3cccnc3)c(N)c2c(C)c1Cl`, the “percent of ACh max response” value (at 45.3 µM (top of the series)) is reported as “inactive”.

For `Cc1nc2sc(C(=O)NCc3ccc4c(c3)OCO4)c(N)c2c(C)c1Cl`, the “percent of ACh max response” value (at 36.8 µM (top of the series)) was “inactive”.
